Measurements published in ChEMBL document CHEMBL4152279, “Synthesis, cytotoxic evaluation and target identification of thieno[2,3-d]pyrimidine derivatives with a dithiocarbamate side chain at C2 position” (Eur J Med Chem, 2018).
Activity calls are given as the source filed them. No cut-off for these calls is given here.

Legend:
[1] = target: Tubulin alpha-1C chain (Homo sapiens) (UniProt Q9BQE3); assay: Binding affinity to tubulin alpha-1C in human A549 cells at 0.15 mM after 4 hrs by HPLC-MS based pull down assay relative to control; format: cell-based
Tubulin alpha-1C chain (Homo sapiens), sequence (Q9BQE3 whole entry, looked up): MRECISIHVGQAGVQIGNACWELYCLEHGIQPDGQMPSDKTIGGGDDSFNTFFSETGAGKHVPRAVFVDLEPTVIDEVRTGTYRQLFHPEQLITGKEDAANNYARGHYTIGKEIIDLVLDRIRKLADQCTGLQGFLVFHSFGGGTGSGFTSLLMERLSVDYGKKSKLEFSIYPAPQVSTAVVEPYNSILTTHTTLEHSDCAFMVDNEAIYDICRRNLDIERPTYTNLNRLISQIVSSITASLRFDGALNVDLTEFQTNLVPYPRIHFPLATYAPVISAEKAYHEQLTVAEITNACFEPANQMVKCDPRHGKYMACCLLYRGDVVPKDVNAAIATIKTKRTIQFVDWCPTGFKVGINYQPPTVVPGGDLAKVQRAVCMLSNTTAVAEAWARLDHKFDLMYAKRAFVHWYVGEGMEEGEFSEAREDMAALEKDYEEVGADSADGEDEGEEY
In short: (§1)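 A549 lysate in NETN buffer (pH 8.0, 0.5% NP-40) incubated with biotinylated probe (0.15 mM final) 4 h at 4 °C, with biotin or control probe as comparators. Streptavidin Dynabeads 1 h at 4 °C, six NETN washes, proteins eluted by boiling in SDS buffer. After trypsin digestion, identification by LC-MS/MS on Q Exactive HF.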

A549 [2] = assay: Binding affinity to tubulin alpha-3E in human A549 cells at 0.15 mM after 4 hrs by HPLC-MS based pull down assay relative to control; format: cell-based; in short: as §1
A549 [3] = assay: Binding affinity to tubulin beta in human A549 cells at 0.15 mM after 4 hrs by HPLC-MS based pull down assay relative to control; format: cell-based; in short: as §1
[4] = target: Tubulin beta-3 chain (Homo sapiens) (UniProt Q13509); assay: Binding affinity to tubulin beta-3 in human A549 cells at 0.15 mM after 4 hrs by HPLC-MS based pull down assay relative to control; format: cell-based; in short: as §1
Tubulin beta-3 chain (Homo sapiens), sequence (Q13509 whole entry): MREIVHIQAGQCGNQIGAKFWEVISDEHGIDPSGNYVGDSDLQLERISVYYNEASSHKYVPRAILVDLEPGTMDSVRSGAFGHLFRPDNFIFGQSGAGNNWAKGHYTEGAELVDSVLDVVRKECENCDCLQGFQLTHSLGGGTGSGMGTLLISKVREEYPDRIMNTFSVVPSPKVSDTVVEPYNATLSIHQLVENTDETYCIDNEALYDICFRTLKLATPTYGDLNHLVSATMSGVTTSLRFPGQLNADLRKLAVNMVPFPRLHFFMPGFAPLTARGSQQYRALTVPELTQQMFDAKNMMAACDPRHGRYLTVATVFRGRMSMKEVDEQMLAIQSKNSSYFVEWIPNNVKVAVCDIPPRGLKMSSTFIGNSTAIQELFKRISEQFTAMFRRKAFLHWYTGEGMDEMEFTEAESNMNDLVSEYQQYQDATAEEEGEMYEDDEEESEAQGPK

[5] = target: Probable ATP-dependent RNA helicase DDX17 (Homo sapiens) (UniProt Q92841); assay: Binding affinity to DDX17 in human A549 cells at 0.15 mM after 4 hrs by HPLC-MS based pull down assay relative to control; format: cell-based; in short: as §1
Probable ATP-dependent RNA helicase DDX17 (Homo sapiens), sequence (Q92841 whole entry): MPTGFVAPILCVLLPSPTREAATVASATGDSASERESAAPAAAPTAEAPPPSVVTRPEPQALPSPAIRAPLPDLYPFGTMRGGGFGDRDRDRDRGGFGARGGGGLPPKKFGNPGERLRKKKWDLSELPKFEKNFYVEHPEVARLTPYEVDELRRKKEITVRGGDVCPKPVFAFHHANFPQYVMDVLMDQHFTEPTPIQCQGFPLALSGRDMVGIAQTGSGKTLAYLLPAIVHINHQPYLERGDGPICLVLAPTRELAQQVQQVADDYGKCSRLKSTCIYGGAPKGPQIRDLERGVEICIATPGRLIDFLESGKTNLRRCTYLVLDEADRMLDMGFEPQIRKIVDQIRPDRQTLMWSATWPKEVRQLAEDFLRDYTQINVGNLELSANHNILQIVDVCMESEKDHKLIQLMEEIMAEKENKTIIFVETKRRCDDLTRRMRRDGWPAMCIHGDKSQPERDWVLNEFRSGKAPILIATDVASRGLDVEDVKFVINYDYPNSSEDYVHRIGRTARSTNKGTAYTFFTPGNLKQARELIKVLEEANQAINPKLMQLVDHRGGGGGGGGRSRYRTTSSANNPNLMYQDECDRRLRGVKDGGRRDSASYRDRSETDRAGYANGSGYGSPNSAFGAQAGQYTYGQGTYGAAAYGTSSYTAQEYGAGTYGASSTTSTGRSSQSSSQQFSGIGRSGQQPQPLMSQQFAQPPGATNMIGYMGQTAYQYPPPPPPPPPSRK

[6] = target: T1, Nucleolar RNA helicase 2 (Homo sapiens) (UniProt Q9NR30); assay: Binding affinity to nucleolar RNA helicase 2 in human A549 cells at 0.15 mM after 4 hrs by HPLC-MS based pull down assay relative to control; format: cell-based; in short: as §1
T1 sequence (whole entry): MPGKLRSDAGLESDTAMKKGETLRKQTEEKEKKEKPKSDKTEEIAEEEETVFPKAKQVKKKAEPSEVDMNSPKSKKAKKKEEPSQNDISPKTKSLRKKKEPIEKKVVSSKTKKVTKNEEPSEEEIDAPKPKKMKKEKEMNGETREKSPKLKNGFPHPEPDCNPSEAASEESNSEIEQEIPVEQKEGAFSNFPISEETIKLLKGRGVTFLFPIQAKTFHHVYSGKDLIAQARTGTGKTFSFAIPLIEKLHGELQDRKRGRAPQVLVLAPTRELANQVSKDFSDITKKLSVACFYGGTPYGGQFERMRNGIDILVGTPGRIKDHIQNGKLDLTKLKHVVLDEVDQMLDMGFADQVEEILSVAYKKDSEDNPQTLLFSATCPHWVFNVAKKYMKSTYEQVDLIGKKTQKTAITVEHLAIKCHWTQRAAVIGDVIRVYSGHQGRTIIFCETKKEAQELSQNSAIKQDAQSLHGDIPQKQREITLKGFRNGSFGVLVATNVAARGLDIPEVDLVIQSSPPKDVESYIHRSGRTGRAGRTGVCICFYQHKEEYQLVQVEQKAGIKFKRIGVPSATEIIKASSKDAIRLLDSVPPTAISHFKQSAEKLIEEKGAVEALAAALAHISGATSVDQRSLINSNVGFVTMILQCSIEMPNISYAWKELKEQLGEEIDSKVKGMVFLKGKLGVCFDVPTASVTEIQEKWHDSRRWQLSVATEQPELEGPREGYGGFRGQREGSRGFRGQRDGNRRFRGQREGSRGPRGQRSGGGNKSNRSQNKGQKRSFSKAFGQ

[7] = target: Serine/arginine-rich splicing factor 1 (Homo sapiens) (UniProt Q07955); assay: Binding affinity to serine/arginine-rich-splicing factor 1 in human A549 cells at 0.15 mM after 4 hrs by HPLC-MS based pull down assay relative to control; format: cell-based; in short: as §1
Serine/arginine-rich splicing factor 1 (Homo sapiens), sequence (Q07955 whole entry): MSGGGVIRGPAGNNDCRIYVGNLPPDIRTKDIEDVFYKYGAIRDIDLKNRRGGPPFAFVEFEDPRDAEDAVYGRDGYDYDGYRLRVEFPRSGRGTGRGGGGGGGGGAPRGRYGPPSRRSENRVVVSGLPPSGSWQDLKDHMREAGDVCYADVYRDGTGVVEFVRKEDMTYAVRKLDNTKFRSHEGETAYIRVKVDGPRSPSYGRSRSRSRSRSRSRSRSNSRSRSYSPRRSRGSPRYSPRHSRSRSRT

[8] = target: Serine/arginine-rich splicing factor 9 (Homo sapiens) (UniProt Q13242); assay: Binding affinity to serine/arginine-rich-splicing factor 9 in human A549 cells at 0.15 mM after 4 hrs by HPLC-MS based pull down assay relative to control; format: cell-based; in short: as §1
Serine/arginine-rich splicing factor 9 (Homo sapiens), sequence (Q13242 whole entry): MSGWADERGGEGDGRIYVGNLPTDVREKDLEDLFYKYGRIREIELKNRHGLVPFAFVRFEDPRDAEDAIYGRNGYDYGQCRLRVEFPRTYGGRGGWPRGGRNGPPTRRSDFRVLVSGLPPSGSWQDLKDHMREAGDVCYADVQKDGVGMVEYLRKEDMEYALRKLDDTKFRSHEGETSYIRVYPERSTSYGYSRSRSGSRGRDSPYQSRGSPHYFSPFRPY

[9] = target: T2, RNA-binding protein EWS (Homo sapiens) (UniProt Q01844); assay: Binding affinity to RNA-binding protein EWS in human A549 cells at 0.15 mM after 4 hrs by HPLC-MS based pull down assay relative to control; format: cell-based; in short: as §1
T2 sequence (whole entry): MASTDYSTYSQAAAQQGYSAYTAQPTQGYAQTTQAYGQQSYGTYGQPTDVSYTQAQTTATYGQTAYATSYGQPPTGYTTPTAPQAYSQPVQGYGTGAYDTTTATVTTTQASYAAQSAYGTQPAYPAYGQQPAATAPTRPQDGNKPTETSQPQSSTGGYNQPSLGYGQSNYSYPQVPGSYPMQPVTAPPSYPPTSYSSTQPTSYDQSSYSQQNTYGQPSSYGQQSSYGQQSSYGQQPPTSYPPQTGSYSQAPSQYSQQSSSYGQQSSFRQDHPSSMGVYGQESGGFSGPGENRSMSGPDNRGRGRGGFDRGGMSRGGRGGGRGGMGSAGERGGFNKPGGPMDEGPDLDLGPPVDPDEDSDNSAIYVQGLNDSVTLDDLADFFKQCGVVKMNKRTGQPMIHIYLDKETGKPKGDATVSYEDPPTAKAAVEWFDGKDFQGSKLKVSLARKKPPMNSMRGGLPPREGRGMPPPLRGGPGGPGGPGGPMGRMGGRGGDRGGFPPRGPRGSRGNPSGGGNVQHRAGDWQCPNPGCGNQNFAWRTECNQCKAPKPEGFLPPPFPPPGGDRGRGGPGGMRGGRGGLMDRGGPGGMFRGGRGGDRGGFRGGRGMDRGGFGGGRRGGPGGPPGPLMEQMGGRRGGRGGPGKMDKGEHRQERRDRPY

A549 [10] = assay: Binding affinity to tubulin alpha in human A549 cells immunoblot based based pull down assay; format: cell-based
In short: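 A549 lysate in NETN buffer incubated with biotin, biotinylated probe or control probe at 4 °C, then streptavidin Dynabeads 1 h at 4 °C. Beads washed six times, bound proteins run on SDS-PAGE and immunoblotted for α-tubulin.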

Sus scrofa [11] = organism: Sus scrofa; assay: Inhibition of vinblastine binding to porcine tubulin treated 2 hrs post colchicine treatment by pull down assay
In short: (§2)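 Porcine neuronal tubulin was preincubated with excess taxol, colchicine, vinblastine or nocodazole for 2 h at 4 °C. Biotinylated probe was then added in NETN buffer, followed by streptavidin Dynabead pull-down for 1 h at 4 °C and six washes. Bound α-tubulin was detected by SDS–PAGE and immunoblot. Three independent experiments.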

Sus scrofa [12] = organism: Sus scrofa; assay: Inhibition of nocodazole binding to porcine tubulin treated 2 hrs post colchicine treatment by pull down assay; in short: as §2
Sus scrofa [13] = organism: Sus scrofa; assay: Inhibition of vinblastine binding to porcine tubulin preincubated with tubulin followed by vinblastine treatment measured after 2 hrs by immunoblot analysis
Sus scrofa [14] = organism: Sus scrofa; assay: Inhibition of nocodazole binding to porcine tubulin preincubated with tubulin followed by nocodazole treatment measured after 2 hrs by immunoblot analysis

With Cc1cc2c(=O)[nH]c(CSC(=S)N(CCCNC(=O)CCCC[C@@H]3SC[C@@H]4NC(=O)N[C@@H]43)Cc3ccc(C#N)cc3)nc2s1 the Activity [1] was 16.6%, the Activity (A549 [2]) was 15.3% and the Activity (A549 [3]) was 35.7%. For the same compound, the Activity [4] was 16.7%, the Activity [5] was 52.8% and the Activity [6] was 35.1%. For the same compound, the Activity [7] was 52.2%, the Activity [8] was 63.8% and the Activity [9] was 55.8%. The Activity (A549 [10]) was “Active”, the inhibition (Sus scrofa [11]) was “Active” and the inhibition (Sus scrofa [12]) was “Active”. The inhibition (Sus scrofa [13]) was “Active” and the inhibition (Sus scrofa [14]) was “Active”.
